{"source": "ChEMBL document CHEMBL1145100", "about": "“Structure-activity relationship of imidazo[1,2-a]pyridines as ligands for detecting beta-amyloid plaques in the brain” (J Med Chem, 2003)", "target": "Amyloid-beta precursor protein (Homo sapiens, UniProt P05067)", "sequence (P05067 whole entry)": "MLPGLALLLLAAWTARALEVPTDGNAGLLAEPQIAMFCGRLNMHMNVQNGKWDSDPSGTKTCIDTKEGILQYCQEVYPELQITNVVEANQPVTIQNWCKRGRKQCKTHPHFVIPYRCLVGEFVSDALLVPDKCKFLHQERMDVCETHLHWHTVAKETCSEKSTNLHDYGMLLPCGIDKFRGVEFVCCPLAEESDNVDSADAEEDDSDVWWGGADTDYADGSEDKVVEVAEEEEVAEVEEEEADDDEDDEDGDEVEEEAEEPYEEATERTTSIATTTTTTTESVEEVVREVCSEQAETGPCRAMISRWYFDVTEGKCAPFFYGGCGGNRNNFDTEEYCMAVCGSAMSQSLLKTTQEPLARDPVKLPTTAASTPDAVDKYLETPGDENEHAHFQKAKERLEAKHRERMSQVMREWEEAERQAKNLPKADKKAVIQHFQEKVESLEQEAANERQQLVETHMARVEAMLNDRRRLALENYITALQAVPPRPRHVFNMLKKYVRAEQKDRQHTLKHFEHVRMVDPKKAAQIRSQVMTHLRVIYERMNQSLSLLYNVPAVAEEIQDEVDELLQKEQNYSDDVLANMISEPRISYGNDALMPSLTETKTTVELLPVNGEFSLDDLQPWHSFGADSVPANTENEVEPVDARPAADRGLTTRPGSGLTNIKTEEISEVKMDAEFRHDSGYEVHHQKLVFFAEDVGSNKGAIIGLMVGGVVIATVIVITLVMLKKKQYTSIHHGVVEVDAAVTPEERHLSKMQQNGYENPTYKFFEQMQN", "assay": "Inhibition constant against [125I]-7 (TZDM) binding to Amyloid beta 1-40 aggregates", "in_short": "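Abeta40 peptide aggregated at 0.5 mg/mL in pH 7.4 buffer (10 mM sodium phosphate, 1 mM EDTA), 37 °C for 36-42 h with shaking. Competition in 1 mL of 40% EtOH: fibrils 10-50 nM final, radiotracer 0.05 nM, inhibitors 10^-5 to 10^-10 M. Nonspecific binding with 2 µM thioflavin-T. Incubated 3 h at room temperature, then GF/B filtration with 10% ethanol washes and gamma counting. Ki from nonlinear regression.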", "note": "pKi: −log10 of the molar value."}
{"smiles": "CN(C)c1ccc2nc(-c3ccc(Br)cc3)cn2c1", "values": [{"measurement": "pKi", "value": 6.47}]}
{"smiles": "CN(C)c1ccc(-c2nc3ccc(I)cn3c2I)cc1", "values": [{"measurement": "pKi", "value": "< 5.70"}]}
